Measurements from different studies.
Lines come from different studies, so protocols differ.
Cell line: Vero
Effect on: cell growth or viability

Cc1cn([C@H]2C[C@H](N=[N+]=[N-])[C@@H](CO)O2)c(=O)[nH]c1=O
CC50: 51 µM

COC(=O)N[C@H](C(=O)N1C[C@H](N=[N+]=[N-])C[C@H]1c1ncc(-c2ccc(-c3ccc(-c4cnc([C@@H]5C[C@@H](N=[N+]=[N-])CN5C(=O)[C@@H](NC(=O)OC)C(C)C)[nH]4)cc3)cc2)[nH]1)C(C)C
CC50: > 100 µM

CC(=O)C1=C(C)N2NC(c3ccccc3O)N(C(Cc3c[nH]c4ccccc34)C(=O)O)C2=NC1c1ccc(Cl)cc1 (stereo not drawn)
CC50 (MTT; 72 h): 250 µg/mL

COC(=O)N[C@H](C(=O)N1CCC[C@H]1c1nc(-c2ccc(-c3ccc(-c4c[nH]c([C@@H]5CCCN5C(=O)[C@@H](NC(=O)OC)C(C)C)n4)cc3)cc2)c[nH]1)C(C)C
CC50: 26 µM

Clc1ccccc1NCc1ccc(Oc2ccccn2)cc1
CC50 (MTT; 72 h): > 300 µM

O=C(Nc1ccc(Br)c(C(F)(F)F)c1)c1ccccc1O
CC50 (MTT; 72 h): < 5 µg/mL

Brc1ccc(NCc2ccc(Oc3ccccn3)cc2)cc1
CC50 (MTT; 72 h): > 300 µM

N#Cc1c(-c2ccc(Cl)cc2)nc2n(c1=O)NC(c1ccccc1O)N2C(Cc1c[nH]c2ccccc12)C(=O)O (stereo not drawn)
CC50 (MTT; 72 h): 250 µg/mL

O=C(Nc1ccc(F)c(Cl)c1)c1cc(Cl)ccc1O
CC50 (MTT; 72 h): < 5 µg/mL

CC(C(=O)O)N1c2nc(-c3ccc(Cl)cc3)c(C#N)c(=O)n2NC1c1ccccc1O (stereo not drawn)
CC50 (MTT; 72 h): 500 µg/mL

O=C1C(O)=C([C@H]2CC[C@H](c3ccc(Cl)cc3)CC2)C(=O)c2ccccc21
CC50: 9.5 µM

COc1cccc(NCc2ccc(Oc3ccccn3)cc2)c1
CC50 (MTT; 72 h): > 300 µM

COC(=O)N[C@@H](C[S+]([O-])Cc1ccccc1)C(=O)N1CCC[C@H]1c1ncc(-c2ccc(-c3ccc(-c4cnc([C@@H]5CCCN5C(=O)[C@@H](NC(=O)OC)C(C)C)[nH]4)cc3)cc2)[nH]1 (stereo partly drawn)
CC50: 4 µM

Cc1cccc(NCc2ccc(Oc3ccccn3)cc2)c1
CC50 (MTT; 72 h): > 300 µM

O=C(Nc1ccc(Br)cc1)c1cc(Cl)ccc1O
CC50 (MTT; 72 h): 10 µg/mL

COc1ccc(NCc2ccc(Oc3ccccn3)cc2)cc1
CC50 (MTT; 72 h): > 300 µM

COc1ccc(CN2C(=O)c3ccccc3C2CB2OC(C)(C)C(C)(C)O2)cc1 (stereo not drawn)
CC50: 2.3 µM

O=C(Nc1ccc([N+](=O)[O-])cc1F)c1cc(Cl)ccc1O
CC50 (MTT; 72 h): 5 µg/mL

CC1(C)OB(CC2c3ccccc3C(=O)N2C2CCCCC2)OC1(C)C (stereo not drawn)
CC50: 175 µM

O=C(Nc1ccc(Br)c(C(F)(F)F)c1)c1cc(Cl)ccc1O
CC50 (MTT; 72 h): 5 µg/mL

Brc1cccc(NCc2ccc(Oc3ccccn3)cc2)c1
CC50 (MTT; 72 h): > 300 µM
